{"data": "Measurements pooled from the literature", "cell line": "NCI-H460", "effect on": "cell growth or viability", "note": "Each line is one published result; the experiments were not run side by side."}
{"Compound": "COc1cc([C@@H]2c3cc4c(cc3[C@H](O)[C@H]3COC(=O)[C@H]23)OCO4)cc(OC)c1OC", "technique": "MTT", "time": "72 h", "endpoint": "EC50", "value": "0.0002 µM"}
{"Compound": "C=C(C)[C@@H]1CC[C@]2(CO)CC[C@]3(C)[C@H](CC[C@@H]4[C@@]5(C)CC[C@H](O)C(C)(C)[C@@H]5CC[C@]43C)[C@@H]12", "time": "48 h", "endpoint": "IC50", "value": "11.5 µM"}
{"Compound": "C1COCCN1.COc1ccc(/C=C\\c2cc(I)c(OC)c(I)c2)cc1OP(=O)(O)O", "technique": "SRB", "time": "48 h", "endpoint": "GI50", "value": "0.033 µg/mL"}
{"Compound": "N.N.[Cl][Pt][Cl]", "technique": "MTT", "time": "72 h", "endpoint": "IC50", "value": "3 µM"}
{"Compound": "CN1C[C@H](C(=O)N[C@]2(C)O[C@@]3(O)[C@@H]4CCCN4C(=O)[C@H](Cc4ccccc4)N3C2=O)C=C2c3cccc4[nH]cc(c34)C[C@H]21", "technique": "MTT", "time": "72 h", "endpoint": "EC50", "value": "~25 µM"}
{"Compound": "N.N.[Cl][Pt][Cl]", "time": "24 h", "endpoint": "IC50", "value": "50.5 µM"}
{"Compound": "N.N.[Cl][Pt][Cl]", "endpoint": "IC50", "value": "19 µM"}
{"Compound": "Cc1cccc(-n2ncc(Cl)c(Cl)c2=O)c1", "technique": "resazurin", "time": "96 h", "endpoint": "IC50", "value": "1.5 µM"}
